Values after ≈ are worked out from the molar mass of the structure shown.
Legend:
[1] = Selectivity ratio of IC50 for HEK293 cells to IC50 for human MCF7 cells; type: ADME, cell-based; conditions: HEK293 cells versus MCF7 cells, read-out: Ratio IC50
MCF7 = test: Cytotoxicity against human MCF7 cells assessed inhibition of cell proliferation after 3 days by MTT assay; conditions: MCF7, 72 h
[2] = Selectivity ratio of IC50 for HEK293 cells to IC50 for human HT-29 cells; type: ADME, cell-based; conditions: HEK293 cells versus HT-29 cells, read-out: Ratio IC50
HT-29 [3] = test: Cytotoxicity against human HT-29 cells assessed inhibition of cell proliferation after 3 days by MTT assay; conditions: HT-29, 72 h
HEK293 = test: Cytotoxicity against HEK293 cells assessed inhibition of cell proliferation after 3 days by MTT assay; conditions: Homo sapiens, HEK293, 72 h
HT-29 [4] = test: Down regulation of VEGF gene expression in human HT-29 cells at 10 ug/mL after 48 hrs by RT-qPCR analysis relative to control; type: functional
Procedure, shortened: (§1)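 HT-29 or MCF-7 cells grown to 70–80% confluence, serum-starved 24 h, then exposed to compound in DMSO for 48 h; DMSO-only control. Total RNA extracted and transcript measured by RT-qPCR, normalized to β-actin and expressed as percentage of control. At least three measurements; mean ± SEM; one-sample t-test.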

HT-29 [5] = test: Inhibition of VEGF protein secretion in human HT-29 cells at 10 ug/mL after 72 hrs by ELISA relative to control; type: functional; set-up: scale not given: the % may be the effect or the level left
HT-29 [6] = test: Down regulation of c-Myc gene expression in human HT-29 cells at 10 ug/mL after 48 hrs by RT-qPCR analysis relative to control; type: functional; procedure, shortened: as §1
HT-29 [7] = test: Down regulation of hTERT gene expression in human HT-29 cells at 10 ug/mL after 48 hrs by RT-qPCR analysis relative to control; type: functional; procedure, shortened: as §1

| SMILES | selectivity ratio [1] | IC50 (MCF7) | selectivity ratio [2] | IC50 (HT-29 [3]) | IC50 (HEK293) | Activity (HT-29 [4]) | Activity (HT-29 [5]) | Activity (HT-29 [6]) | Activity (HT-29 [7]) |
| --- | --- | --- | --- | --- | --- | --- | --- | --- | --- |
| Oc1cccc(/C=C/c2cccc(O)c2)c1 | 1 | 21 µg/mL (≈ 98.9 µM) | 0.8 | 25.9 µg/mL (≈ 122 µM) | 21 µg/mL (≈ 98.9 µM) | – | – | – | – |
| COc1cccc(/C=C/c2ccc(N)cc2)c1 | 0.3 | 52 µg/mL (≈ 231 µM) | 1.1 | 16.1 µg/mL (≈ 71.5 µM) | 18 µg/mL (≈ 79.9 µM) | 100% | 74% | 74% | 81% |
| COc1ccccc1/C=C/c1cccc(O)c1 | 1 | 24.3 µg/mL (≈ 107 µM) | 1.4 | 17 µg/mL (≈ 75.1 µM) | 24 µg/mL (≈ 106 µM) | 77% | 69% | 100% | 52% |
| Nc1ccc(/C=C/c2ccc(O)cc2)cc1 | 0.4 | 2.2 µg/mL (≈ 10.4 µM) | 0.03 | 30.6 µg/mL (≈ 145 µM) | 0.8 µg/mL (≈ 3.79 µM) | – | – | – | – |
| Oc1ccc(/C=C/c2ccccc2O)cc1 | 0.8 | 21 µg/mL (≈ 98.9 µM) | 0.8 | 22 µg/mL (≈ 104 µM) | 17.5 µg/mL (≈ 82.5 µM) | – | – | – | – |
| COc1ccc(/C=C/c2ccccc2N)cc1 | 1.4 | 0.4 µg/mL (≈ 1.78 µM) | < 0.1 | 73 µg/mL (≈ 324 µM) | 0.6 µg/mL (≈ 2.66 µM) | – | – | – | – |
| COc1ccccc1/C=C/c1ccccc1O | 0.8 | 17.9 µg/mL (≈ 79.1 µM) | 0.7 | 23 µg/mL (≈ 102 µM) | 15 µg/mL (≈ 66.3 µM) | – | – | – | – |
| COc1cccc(/C=C/c2cccc(O)c2)c1 | 1.5 | 13 µg/mL (≈ 57.5 µM) | 1.6 | 11.5 µg/mL (≈ 50.8 µM) | 19 µg/mL (≈ 84 µM) | 60% | 65% | 59% | 41% |
| COc1ccccc1/C=C/c1ccc(O)cc1 | 2.2 | 19 µg/mL (≈ 84 µM) | 1.7 | 24 µg/mL (≈ 106 µM) | 41 µg/mL (≈ 181 µM) | 46% | 67% | 100% | 100% |
| Nc1cccc(/C=C/c2ccc(O)cc2)c1 | 1.2 | 6 µg/mL (≈ 28.4 µM) | 0.1 | 51 µg/mL (≈ 241 µM) | 7 µg/mL (≈ 33.1 µM) | – | – | – | – |
| Nc1ccccc1/C=C/c1ccccc1 | 0.9 | 1.4 µg/mL (≈ 7.17 µM) | 0.1 | 17 µg/mL (≈ 87.1 µM) | 1.3 µg/mL (≈ 6.66 µM) | 100% | 59% | 100% | 59% |
| Nc1ccc(/C=C/c2cccc(O)c2)cc1 | 1 | 24.8 µg/mL (≈ 117 µM) | 0.6 | 42 µg/mL (≈ 199 µM) | 25 µg/mL (≈ 118 µM) | – | – | – | – |
| Nc1ccc(/C=C/c2ccccc2O)cc1 | 1 | 23 µg/mL (≈ 109 µM) | 0.6 | 37 µg/mL (≈ 175 µM) | 21.4 µg/mL (≈ 101 µM) | – | – | – | – |
| COc1ccc(/C=C/c2cccc(N)c2)cc1 | 0.5 | 23 µg/mL (≈ 102 µM) | 0.7 | 16.3 µg/mL (≈ 72.4 µM) | 11 µg/mL (≈ 48.8 µM) | 89% | 73% | 100% | 96% |
| CCCCCCCCCCCC(=O)Nc1ccc(/C=C/c2ccccc2)cc1 | 1.7 | 5.8 µg/mL (≈ 15.4 µM) | < 0.1 | > 100 µg/mL | 10 µg/mL (≈ 26.5 µM) | – | – | – | – |
| Oc1ccccc1/C=C/c1ccccc1O | 1.1 | 23 µg/mL (≈ 108 µM) | 0.9 | 25 µg/mL (≈ 118 µM) | 24.3 µg/mL (≈ 114 µM) | – | – | – | – |
| Nc1ccccc1/C=C/c1ccccc1O | 0.7 | 39 µg/mL (≈ 185 µM) | 0.7 | 36 µg/mL (≈ 170 µM) | 27 µg/mL (≈ 128 µM) | – | – | – | – |

| SMILES | selectivity ratio [1] | IC50 (MCF7) | selectivity ratio [2] | IC50 (HT-29 [3]) | IC50 (HEK293) | Activity (HT-29 [4]) | Activity (HT-29 [5]) | Activity (HT-29 [6]) | Activity (HT-29 [7]) |
| --- | --- | --- | --- | --- | --- | --- | --- | --- | --- |
| CCCCCCCCCCCC(=O)Nc1cccc(/C=C/c2ccccc2)c1 | 3.3 | 3.5 µg/mL (≈ 9.27 µM) | < 0.1 | > 100 µg/mL | 11.6 µg/mL (≈ 30.7 µM) | – | – | – | – |
| Oc1cccc(/C=C/c2ccccc2O)c1 | 0.9 | 20.1 µg/mL (≈ 94.7 µM) | 0.7 | 27 µg/mL (≈ 127 µM) | 18 µg/mL (≈ 84.8 µM) | – | – | – | – |
| CCCCCCCCCCCC(=O)Nc1ccccc1/C=C/c1ccccc1 | 1.3 | 12 µg/mL (≈ 31.8 µM) | 6.4 | 2.5 µg/mL (≈ 6.62 µM) | 16 µg/mL (≈ 42.4 µM) | 37% | 79% | 45% | 53% |
| COc1ccccc1/C=C/c1ccccc1N | < 0.1 | > 100 µg/mL | < 0.1 | > 100 µg/mL | 2.1 µg/mL (≈ 9.32 µM) | – | – | – | – |
| Nc1ccccc1/C=C/c1cccc(O)c1 | 1.2 | 17 µg/mL (≈ 80.5 µM) | 0.7 | 30 µg/mL (≈ 142 µM) | 20 µg/mL (≈ 94.7 µM) | – | – | – | – |
| COc1ccccc1/C=C/c1cccc(N)c1 | 1.2 | 38.7 µg/mL (≈ 172 µM) | 1.8 | 25.3 µg/mL (≈ 112 µM) | 45 µg/mL (≈ 200 µM) | 67% | 75% | 45% | 52% |
| COc1cccc(/C=C/c2cccc(N)c2)c1 | 0.5 | 34 µg/mL (≈ 151 µM) | 0.8 | 19.6 µg/mL (≈ 87 µM) | 16 µg/mL (≈ 71 µM) | 23% | 73% | 34% | 100% |
| COc1cccc(/C=C/c2ccccc2O)c1 | 1.1 | 18 µg/mL (≈ 79.5 µM) | 0.8 | 26 µg/mL (≈ 115 µM) | 20 µg/mL (≈ 88.4 µM) | – | – | – | – |
| Nc1ccccc1/C=C/c1ccc(O)cc1 | < 0.1 | 79 µg/mL (≈ 374 µM) | < 0.1 | > 100 µg/mL | 7 µg/mL (≈ 33.1 µM) | – | – | – | – |
| COc1ccccc1/C=C/c1ccc(N)cc1 | 0.3 | 3.2 µg/mL (≈ 14.2 µM) | < 0.1 | 22 µg/mL (≈ 97.7 µM) | 1 µg/mL (≈ 4.44 µM) | – | – | – | – |
| COc1cccc(/C=C/c2ccccc2N)c1 | < 0.1 | 6.1 µg/mL (≈ 27.1 µM) | < 0.1 | 21.2 µg/mL (≈ 94.1 µM) | 0.5 µg/mL (≈ 2.22 µM) | 100% | 51% | 79% | 35% |
| COc1ccc(/C=C/c2ccc(O)cc2)cc1 | 0.3 | 11.3 µg/mL (≈ 49.9 µM) | 0.2 | 17.4 µg/mL (≈ 76.9 µM) | 3.9 µg/mL (≈ 17.2 µM) | – | – | – | – |
| COc1ccc(/C=C/c2cccc(O)c2)cc1 | 1.1 | 21 µg/mL (≈ 92.8 µM) | 1.1 | 22 µg/mL (≈ 97.2 µM) | 24 µg/mL (≈ 106 µM) | 38% | 73% | 46% | 48% |
| Oc1ccc(/C=C/c2cccc(O)c2)cc1 [(E)-3,4'-STILBENDIOL] | < 0.1 | 23 µg/mL (≈ 108 µM) | 0.2 | 6.9 µg/mL (≈ 32.5 µM) | 1.1 µg/mL (≈ 5.18 µM) | – | – | – | – |
| COc1cccc(/C=C/c2ccc(O)cc2)c1 [(E)-5-METHOXY-4'-STILBENOL] | 1.1 | 21 µg/mL (≈ 92.8 µM) | 0.9 | 26 µg/mL (≈ 115 µM) | 24 µg/mL (≈ 106 µM) | – | – | – | – |
| Oc1ccc(/C=C/c2ccc(O)cc2)cc1 [TRANS-4,4'-DIHYDROXYSTILBENE] | 0.2 | 6.8 µg/mL (≈ 32 µM) | < 0.1 | > 100 µg/mL | 1.2 µg/mL (≈ 5.65 µM) | – | – | – | – |

From ChEMBL document CHEMBL3734660, “Inhibitory effect of cytotoxic stilbenes related to resveratrol on the expression of the VEGF, hTERT and c-Myc genes” (Eur J Med Chem, 2015)
